# Screens: PubChem BioAssay, Johns Hopkins Ion Channel Center
# Kir21 inh – inhibitors of mouse Kir2.1 inward-rectifier potassium channel; Inward rectifier potassium channel 2 (Mus musculus), P35561; HEK293-Kir2.1, FluxOR thallium flux fluorescence; hits give low values; B-score at 10 µM; 0.85% of 310,000 active; AID 1672, 2009;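 active = fluorescence ratio B-score at or below minus 3 SD of library scores, with starting-brightness B-score within 2 SD, cut at about -4.2 in these data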;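 note: channel flux triggered by added potassium and thallium sulfate stimulus; B-score of peak minus minimum fluorescence over baseline after thallium stimulus; more negative B-score means stronger Kir2.1 block with less thallium influx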
# Target sequence (P35561 whole entry, looked up): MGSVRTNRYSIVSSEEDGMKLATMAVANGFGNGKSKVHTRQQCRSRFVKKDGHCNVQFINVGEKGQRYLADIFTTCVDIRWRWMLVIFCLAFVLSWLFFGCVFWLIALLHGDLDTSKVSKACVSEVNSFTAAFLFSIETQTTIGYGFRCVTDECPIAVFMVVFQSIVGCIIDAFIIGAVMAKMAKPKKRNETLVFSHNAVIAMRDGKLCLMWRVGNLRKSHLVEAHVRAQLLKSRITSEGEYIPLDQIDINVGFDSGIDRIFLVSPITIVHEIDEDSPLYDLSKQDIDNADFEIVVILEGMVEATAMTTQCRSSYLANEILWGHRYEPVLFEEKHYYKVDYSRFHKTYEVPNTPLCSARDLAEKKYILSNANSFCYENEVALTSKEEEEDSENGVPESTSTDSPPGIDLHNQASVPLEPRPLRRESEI
# TRPC4 agonist – activators of mouse TRPC4 channel, primary screen, Fluo4 calcium, HEK293 TRPC4beta/mu-opioid cells; Short transient receptor potential channel 4 (Mus musculus), Q9QUQ5; Fluo4 calcium fluorescence; hits give high values; B-score at 10 µM; 0.49% of 310,000 active; AID 2237, 2010;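 active = B-score above 5 SD of library B-scores, and initial fluorescence ratio not above library mean plus 5 SD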;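 note: positive B-score marks a calcium rise read as TRPC4 activation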
#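 Assay system: HEK293 stable line with TRPC4beta plus mu-opioid receptor. Times: dye 45 min RT, read 110 s. Measured by: kinetic Fluo4 calcium fluorescence. Measure: B score of integrated ratio. Controls: assay buffer as low control, maximal DAMGO as high control.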
# TRPC4 inh – inhibitors of mouse TRPC4 channel, primary screen, Fluo4 calcium, HEK293 TRPC4beta/mu-opioid cells; DAMGO-evoked Fluo4 calcium flux; hits give low values; 0.39% of 300,000 active; Short transient receptor potential channel 4 (Mus musculus), Q9QUQ5; AID 2247, 2010; B-score at 10 µM;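 active = B-score over 3 SD under the library average, no early fluorescence shift, positive overall ratio signal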
#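 Test system – stable TRPC4beta/mu-opioid receptor HEK293 cells · Probe or stimulus – DAMGO, a submaximal dose followed by a maximal one · Dosing – one concentration per compound · Signal – Fluo4 calcium fluorescence by kinetic imaging, 5 s 1 Hz baseline · Evaluation – per-well B score of integrated baseline-normalized Fluo4 ratio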
# TRPC4 potent – positive allosteric modulators of TRPC4, primary screen, cell-based, mouse TRPC4beta, HEK293 mu-opioid, Fluo-4 calcium | 0.42% of 310,000 active | B-score at 10 µM | DAMGO EC20, Fluo-4 Ca2+ flux; hits give high values | AID 2227, 2009;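 active = B-score of calcium response area above 5 SD of library B-scores, with initial fluorescence ratio within 5 SD of library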
# TRPC6 act – mouse TRPC6 channel activators, primary screen, cell-based, HEK293, membrane potential dye; Short transient receptor potential channel 6 (Mus musculus), Q61143; HEK293-TRPC6 membrane potential dye fluorescence; hits give high values; B-score at 10 µM; 0.13% of 310,000 active; AID 2550, 2010;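 active = B-score of the integrated fluorescence ratio above library mean plus 3 SD, and starting fluorescence ratio within library mean plus 5 SD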;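 note: higher score means more depolarization so channel activation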
# TRPC6 inhibitor – mouse TRPC6 channel inhibitors, primary screen, cell-based, HEK293, membrane potential dye; AID 2553, 2010; 1.1% of 310,000 active; B-score at 10 µM; ACh-evoked depolarization; hits give low values; Short transient receptor potential channel 6 (Mus musculus), Q61143;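 active = B-score under library mean minus 3 SD, initial fluorescence not abnormally high, positive integrated signal ratio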;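 note: B-score derived from integrated fluorescence ratio over the kinetic read; more negative B-score means stronger inhibition of depolarization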
# TRPC4 spec 2 – mouse TRPC4 off-target activity of TRPC6 inhibitors, second screen | shares compounds with TRPC6 inhibitor | HEK293 TRPC4/MOR, membrane potential dye fluorescence; channel activated by saturating DAMGO dose | inhibition, % at 10 µM | 42% of 920 active;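 active = compounds whose fluorescence signal differed from control wells by over 3 SD, either direction, in both duplicate plates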
# TRPC4 spec – mouse TRPC4 modulation by TRPC6 hits, confirmation, selectivity assay for TRPC6 inhibitor project, cell-based, HEK293 TRPC4/mu-opioid, membrane potential dye; activity change, negative = inhibition, % at 10 µM; shares compounds with TRPC6 inhibitor; 61% of 920 active; AID 2777, 2010; membrane potential fluorescence;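 active = rise or fall in signal beyond 3 SD of buffer-only wells in both replicate plates, either sign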;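 note: integrated kinetic ratio of fluorescence range over baseline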
# HEK293 MPD ctr 2-1 – nonspecific membrane potential effects, parental HEK293, confirmation, counter-screen for TRPC6 inhibitor project, cell-based, second counter screen | 31% of 920 active | signal change vs control, % at 10 µM | AID 2779, 2010 | shares compounds with TRPC6 inhibitor | parental HEK293 membrane potential dye fluorescence; maximal acetylcholine challenge after compound addition;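 active = membrane potential signal moving either way by over 3 SD of the maximum-effect control, in both duplicate plates, meaning non-specific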
# HEK293 MPD ctr-1 – membrane potential modulation in parental HEK293, confirmation, counter-screen for TRPC6 inhibitor project, cell-based | shares compounds with TRPC6 inhibitor | parental HEK293 membrane potential dye fluorescence | membrane potential signal change, % at 10 µM | 60% of 920 active;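 active = membrane potential signal shifting up or down by more than 3 SD of buffer-only wells, on both duplicate plates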
# HEK293 MPD ctr-2 – parental HEK293 membrane potential modulation, confirmation, counter-screen for TRPC6 modulator project, cell-based; shares compounds with TRPC6 inhibitor; membrane potential dye fluorescence; membrane potential signal change, % at 10 µM; 51% of 2,400 active; AID 488924, 2010;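 active = membrane potential signal moves up or down beyond 5 SD from buffer-only wells, on both duplicate plates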
# HEK293 MPD ctr 2-2 – parental HEK293 nonspecific activity of TRPC6 modulators, second screen | shares compounds with TRPC6 inhibitor | membrane potential dye fluorescence; after compound, maximal acetylcholine stimulation | inhibition, % at 10 µM | 14% of 2,400 active | AID 488926;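 active = membrane potential signal drops by more than 5 SD from the mean control signal, in both duplicate plates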
# TRPC4/MOR mod – TRPC4 modulation by TRPC6 hit compounds, confirmation, selectivity assay for TRPC6 modulator project, cell-based, HEK293 TRPC4/mu-opioid, membrane potential dye, mouse | shares compounds with TRPC6 inhibitor | membrane potential fluorescence | percent change from control (negative = decrease, positive = increase), % at 10 µM | 69% of 2,400 active | AID 488927, 2010;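 active = membrane potential signal moved up or down beyond 5 SD of buffer control wells, in both duplicate plates, actives on both sides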
# TRPC4 ctr inh 2 – second selectivity test of TRPC6 modulators against mouse TRPC4; shares compounds with TRPC6 inhibitor; HEK293 TRPC4/mu-opioid, membrane potential dye fluorescence; stimulated with maximal-effect DAMGO; inhibition, % at 10 µM; 55% of 2,400 active; AID 488928;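 active = drop in membrane potential signal beyond 5 SD of the control wells in both duplicate plates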;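 note: TRPC4 counter screen for TRPC6 hits run under conditions tuned for TRPC6 not TRPC4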
# TRPC6 inh conf – mouse TRPC6 channel inhibitors, confirmation, HEK293 cells, membrane potential dye, duplicate. inhibition, % at 10 µM. 43% of 3,300 active. shares compounds with TRPC6 inhibitor. ACh-evoked depolarization. AID 488960, 2010;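 active = fluorescence ratio falls more than 5 SD below the full-stimulation control mean, in both duplicate runs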;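 note: integrated fluorescence ratio of peak minus minimum over baseline after agonist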
# TRPC6 act confirm – mouse TRPC6 channel activators, confirmation, HEK293 cells, membrane potential dye, duplicate; shares compounds with TRPC6 inhibitor; HEK293-TRPC6 membrane potential dye fluorescence, FDSS; activation, % at 10 µM; 11% of 2,800 active; AID 488961, 2010;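 active = ratio signal rise beyond 5 SD above unstimulated control wells' mean, seen in both duplicate runs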
# Numbers stand for hits; . = inactive; / = no result shown. In the library only some 2.9% were active in any assay of this set; here they are far more common.
SMILES,Kir21 inh,TRPC4 agonist,TRPC4 inh,TRPC4 potent,TRPC6 act,TRPC6 inhibitor,HEK293 MPD ctr-2,HEK293 MPD ctr 2-2,TRPC4/MOR mod,TRPC4 ctr inh 2,TRPC6 inh conf,TRPC6 act confirm,others
O=C(NCC1CCCO1)c1cc2nc(-c3ccco3)cc(C(F)(F)Cl)n2n1 (stereo unspecified),.,.,.,.,.,.,/,/,/,/,/,/,
O/N=C/c1cccc[n+]1CCCCCC[n+]1ccccc1/C=N/O,.,.,.,.,.,.,/,/,/,/,/,/,
CCN(CC)CCn1nc2c3c(cccc3c1=O)-c1ccccc1-2,.,.,.,.,.,-5.8,-78%,.,-18%,55%,40%,.,
O=C(c1ccc(OC2CCN(Cc3ccc(C(F)(F)F)cc3)CC2)cc1)N1CCCCC1,.,.,.,.,.,-6.3,126%,.,.,44%,66%,/,
CC(=O)Nc1cccc(Oc2ccc(-c3noc(C)n3)cc2)c1,.,.,.,.,.,.,/,/,/,/,/,/,
CCCCOc1ccc(C(=O)OC(C)CN(C)C)cc1 (stereo unspecified),.,.,.,.,12,.,218%,.,35%,34%,.,102%,
CN1CCN(CC(=O)Nc2cc(N(C)C)nc3ccccc23)CC1,.,.,.,.,.,-6.8,-154%,.,-26%,44%,.,.,
C=CCNCc1ccc(C(=O)NCCCCCCC)cc1[N+](=O)[O-],.,.,/,.,.,-7.03,/,/,/,/,.,.,TRPC4 spec 2=75.0%;TRPC4 spec=-10.7%;HEK293 MPD ctr 2-1=.;HEK293 MPD ctr-1=-160.0%
CCN1CCN(c2c(Cl)cccc2NC(=O)c2ccc3nsnc3c2)CC1,.,63,.,19,.,-9.6,-206%,.,-36%,64%,48%,.,
O=C(CCCCCNC(=O)c1ccccc1)N=Nc1c(O)[nH]c2c(Br)cc(Br)cc12,.,.,.,.,.,.,/,/,/,/,/,/,
COC(=O)c1cc(C(=O)c2cc(F)ccc2O)cn2c(=O)c3c(C)c(C)sc3nc12,.,.,.,.,.,-5.43,.,.,.,43.5%,.,.,
O=C(Nc1cccc(S(=O)(=O)C(F)F)c1)c1ccc(Cl)c(S(=O)(=O)N2CCOCC2)c1,.,.,.,.,.,-6.1,.,.,.,.,.,.,
Cn1c(-c2ccc(F)cc2)cnc1NCc1ccccc1F,.,.,.,.,.,.,/,/,/,/,/,/,
COc1ccc(CN2CCNC(=O)C2CC(=O)NC2CCC2)c(OC)c1 (stereo unspecified),.,.,.,.,.,.,/,/,/,/,/,/,
Cc1ccc(NC(=O)CN(C)C2CCCCC2)cc1Cl,.,.,.,.,.,.,/,/,/,/,/,/,
CCOC(=O)c1ccc2c(c1)n(CCCS(=O)(=O)[O-])c(/C=C/c1ccc(Cl)cc1)[n+]2CC,.,.,.,.,.,-7.41,-333.0%,.,-60.0%,61.0%,58.5%,.,
CN(Cc1ccccc1)C(=O)COC(=O)C1CCN(S(=O)(=O)c2ccc3c(c2)OCCO3)CC1,.,.,.,.,.,.,/,/,/,/,/,/,
CCOc1ccc(C2=C(C=C(C#N)C#N)C(c3ccccc3)c3ccccc3O2)cc1 (stereo unspecified),.,.,.,.,.,.,/,/,/,/,/,/,
Cc1cc(C)n2[nH]c(=O)c(N=Nc3ccccc3)c2n1,.,.,.,.,.,-7.4,/,/,/,/,.,.,TRPC4 spec 2=.;TRPC4 spec=-24%;HEK293 MPD ctr 2-1=.;HEK293 MPD ctr-1=-388%
COc1cccc(Cn2cc(C(=O)NCCN(C)C)nn2)c1,.,.,.,.,.,.,/,/,/,/,/,/,
COCCNc1nc2nonc2nc1N1C[C@H]2CC[C@H]1C2,.,.,.,.,.,.,/,/,/,/,/,/,
CCCNC(=O)c1ccc(C2SCC(=O)N2CCc2ccccc2)cc1 (stereo unspecified),.,.,.,.,.,.,/,/,/,/,/,/,
OCCCCCN=c1cc(-c2ccccc2)oc2ccc(Cl)cc12,.,.,.,.,.,-7.98,/,/,/,/,73.7%,.,TRPC4 spec 2=57.0%;TRPC4 spec=-26.2%;HEK293 MPD ctr 2-1=31.0%;HEK293 MPD ctr-1=-431.5%
O=C(NC(=S)Nc1ccc(F)c(Cl)c1)C1CC1,.,.,.,.,.,.,/,/,/,/,/,/,
O=C(CCN1C(=O)c2ccccc2C1=O)Nc1ccccc1C(F)(F)F,.,.,.,.,.,-7.3,/,/,/,/,.,.,TRPC4 spec 2=.;TRPC4 spec=.;HEK293 MPD ctr 2-1=.;HEK293 MPD ctr-1=.
O=C(Nc1ccccc1)N1CCN(Cc2ccc(Cl)cc2)CC1,.,.,.,.,.,.,/,/,/,/,/,/,
